# Bioassay records deposited in PubChem BioAssay by Broad Institute.
# An excerpt weighted towards active compounds, which were near 0.58% of everything screened.
# miR-122 sensor: inhibitors of miR-122 in Huh7 cells; Huh7 miR-122 Renilla luciferase sensor, 48 h; neutral wells = 0, positive control = 100; activation (reporter increase), % at 12.5 µM; 340,000 tested, 0.3% active;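 active = mean replicate activation score at least 90 and every replicate individually at or above 90; inconclusive = only one of the two criteria met; inactive = neither criterion met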;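 also: higher luciferase means less miR-122 activity so hits act as miR-122 inhibitors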
# PDI turbidity: blocks human protein disulfide isomerase activity | inhibition, % at 10 µM | 350,000 tested, 0.052% active | PDI insulin aggregation turbidity, A650, 90 min;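 active = mean inhibition across replicates of 30% or more, whatever share of single replicates reach that level; inconclusive = mean inhibition below 30% while every single replicate reaches 30%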
# Target sequence (P07237 whole entry, looked up): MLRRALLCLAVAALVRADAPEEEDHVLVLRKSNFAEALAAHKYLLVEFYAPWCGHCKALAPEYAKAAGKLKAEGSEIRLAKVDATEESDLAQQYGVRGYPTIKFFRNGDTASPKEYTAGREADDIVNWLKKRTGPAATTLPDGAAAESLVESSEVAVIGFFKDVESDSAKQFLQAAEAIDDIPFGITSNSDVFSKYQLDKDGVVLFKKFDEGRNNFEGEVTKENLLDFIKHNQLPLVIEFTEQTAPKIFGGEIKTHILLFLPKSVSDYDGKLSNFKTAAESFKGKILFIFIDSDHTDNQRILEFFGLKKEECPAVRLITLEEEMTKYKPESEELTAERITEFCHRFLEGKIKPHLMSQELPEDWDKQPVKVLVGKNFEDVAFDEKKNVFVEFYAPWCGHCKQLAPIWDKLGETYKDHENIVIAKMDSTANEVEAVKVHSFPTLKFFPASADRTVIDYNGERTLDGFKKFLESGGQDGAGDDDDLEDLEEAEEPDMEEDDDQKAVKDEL
# ERp5 block: blocks human ERp5 reductase activity on insulin; Q15084; ERp5 insulin aggregation, absorbance 650 nm, 90 min; inhibition, % at 9.99 µM; 350,000 tested, 0.05% active; AID 651711;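 active = mean replicate inhibition above about 25%, with every replicate also reaching it, limit read from the data, passing the limit was not always enough; inconclusive = only one of those two criteria met; inactive = neither criterion met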
# PvdQ acylase: blocks Pseudomonas aeruginosa PvdQ acylase activity | purified PvdQ acylase, fluorescence plate reader | inhibition, % at 10 µM | 340,000 tested, 0.063% active | AID 488965; in the data active = inhibition above about 30%, passing the limit was not always enough; inconclusive = no clear call, values can overlap the other calls;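 also: 0% = vehicle neutral wells and 100% = reference inhibitor wells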
# PglD DTNB: PglD (C. jejuni) enzyme inhibition; purified PglD enzyme, DTNB colorimetric CoA detection; inhibition, % at 12.5 µM; 360,000 tested, 0.098% active; in the data active = inhibition above about 16%, passing the limit was not always enough; inconclusive = no clear call, values can overlap the other calls
# Cneo AK release: causes C. neoformans cell lysis. lysis activity, % at 15 µM. adenylate kinase release luminescence, 4 h; normalised: neutral wells 0, clomiphene wells 100. 360,000 tested, 0.2% active;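 active = mean lysis activity across replicates of at least 80%, whatever share of replicates individually reach that level; inactive = mean lysis activity below 80%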
#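 Assay system: log-phase C. neoformans yeast / Quantity: yeast cell density of 5 × 10^6 cells/mL / Medium: fresh YPD growth medium / Compound: single dose / Timing: static 4 h at 37 °C with compound, 1 h detection / Measured by: adenylate kinase release luminescence / Read-out: lysis from increased AK signal / Benchmarks: Clomiphene as positive lysis control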
# * hit, by the source's call; ? = inconclusive; / = no result shown; [ ] = another dose, or the depositor's remark.
SMILES,miR-122 sensor,PDI turbidity,ERp5 block,PvdQ acylase,PglD DTNB,Cneo AK release
Nc1nonc1/C(=N/O)N1CCCC1,-2,3,/,-11,7,1
CCC(=O)Nc1ccc2c(c1)C(=O)N(C)C[C@@H](OC)[C@@H](C)CN[C@H](C)CO2,7[16.7 µM],/,0,/,-5,-4
CC(=O)N1N=C(c2cccs2)CC1c1ccc(Br)cc1 (configuration not stated),/,5,3,-11,1,-6
COc1ccc2c3c([nH]c2c1)[C@H](CO)N(C(=O)C1CC1)CC31CN(C(=O)NC(C)C)C1,/,/,4,/,/,/
CO[C@@H]1CN(C)C(=O)c2cc(NC(=O)CC(F)(F)F)ccc2OC[C@@H](C)N(C(=O)C2CCCC2)C[C@H]1C,7[16.7 µM],/,1,/,0,6
CCCC#Cc1ccc2c(c1)O[C@H](CN(C)C(=O)C1CCCCC1)[C@@H](C)CN([C@@H](C)CO)S2(=O)=O,-7[16.7 µM],/,/,/,/,/
Cc1cccc(Oc2ccc(NS(=O)(=O)c3ccc(C)c(C(=O)O)c3)cc2)c1,/,6,26*,-16,-2,-1
CCc1nc2ccc(C(=O)N3CCN(C(=O)c4ccco4)CC3)cn2c1N(C)C(=O)COc1ccccc1,97*,1,-3,/,-3,-3
COc1ccc(N(C(=O)c2ccco2)S(=O)(=O)c2ccccc2)cc1,5,7,/,-14,-6,1
CC(C)NC(=O)Nc1ccc2c(c1)C(=O)N([C@@H](C)CO)C[C@@H](C)[C@H](CN(C)C(=O)c1ccncc1)OCCCC[C@H](C)O2,13[16.7 µM],/,0,/,-3,115*
CC1=CC(C)(C)N(S(=O)(=O)c2ccc(C)cc2)c2cc(C)ccc21,94*,10,/,-13,2,-4
C[C@@H]1CN([C@H](C)CO)C(=O)c2cccc(NC(=O)c3ccncc3)c2O[C@@H]1CN(C)Cc1ccc(-c2ccccc2)cc1,55[16.7 µM],/,?,/,6,101*
COc1cccc(-c2nc3ccccc3s2)c1,3,-1,/,4,0,-8
COc1cc(C(=O)NC(=S)Nc2ccccc2N2CCOCC2)cc(OC)c1OC,/,8,-7,-13,-6,80*
Cc1cc2c3c(c1)C1(C(=O)N3C(C)(C)CC2C)C(C#N)=C(N)Oc2n[nH]c(C)c21 (configuration not stated),0,38*,/,-11,/,/
CCC(=O)N1[C@H](C(=O)Nc2ccccc2)[C@@H](CO)[C@@H]2Cn3c(ccc(-c4ccncc4)c3=O)[C@@H]21,8[16.7 µM],/,-3,/,3,99*
Cc1cc(-c2ccc(C(C)C)c(S(=O)(=O)NCc3ccco3)c2)on1,168*,-11,-2,-19,/,/
NC(=O)NCC#Cc1ccc2c(c1)[C@]1(C(=O)N2)[C@H](C(N)=O)[C@H]2C(=O)O[C@H](c3ccccc3)[C@H](c3ccccc3)N2[C@@H]1c1ccccc1OCCO,/,/,-4,/,2,96*
C[C@H](CO)N1C[C@H](C)[C@H](CN(C)C(=O)c2ccncc2)OCCCC[C@H](C)Oc2ccc(NS(=O)(=O)c3cn(C)cn3)cc2C1=O,3[16.7 µM],/,-5,/,-2,-2
COc1ccccc1C(=O)Nc1ccc2c(c1)C(=O)N(C)C[C@@H](OC)[C@H](C)CN(CC1CC1)[C@H](C)CO2,/,/,-1,/,0,1
COc1cc(C(=O)Nc2nnc(SC)s2)c([N+](=O)[O-])cc1OC,/,-8,0,-5,/,/
COc1ccc(Cl)cc1S(=O)(=O)NCc1cccnc1,120*,8,/,-17,4,0
O=C(NC[C@@H]1[C@H](c2ccccc2)[C@@H](CO)N1C(=O)Cc1cccnc1)C1CCC1,57[16.7 µM],/,/,/,0,84*
CCNC(=O)C[C@@H]1CC[C@H](NC(=O)C2CC2)[C@H](CO)O1,2[16.7 µM],/,-1,/,4,-2
Cc1noc(C)c1S(=O)(=O)Nc1ccc2c(c1)C(=O)N([C@@H](C)CO)C[C@@H](C)[C@H](CN(C)Cc1ccc3c(c1)OCO3)OCCCC[C@H](C)O2,33[16.7 µM],/,-1,/,1,101*
SMILES,miR-122 sensor,PDI turbidity,ERp5 block,PvdQ acylase,PglD DTNB,Cneo AK release
CCC(=O)N1[C@H](CN(C)C(C)=O)[C@@H](c2ccc(C3=CCCCC3)cc2)[C@@H]1CO,14[16.7 µM],/,/,/,0,111*
O=C(N[C@H]1C=C[C@H](CC(=O)N2CCc3ccccc3C2)O[C@@H]1CO)C1CCC1,/,/,-3,/,4,-1
Clc1ccc2scc(CN3CCCCC3)c2c1,-1,13,/,33*,5,3
CC(=O)N(C)C[C@@H]1Oc2cc(C#CC(C)(C)O)ccc2S(=O)(=O)N([C@H](C)CO)C[C@H]1C,-5[16.7 µM],/,-10,/,2,2
CO[C@@H]1CC[C@H]2CCOc3c(C#N)cccc3C(=O)N(C)C[C@@H](OC)[C@@H](C)C(=O)N(C)C[C@H]1O2,/,/,5,/,3,2
O=C(N[C@H]1CC[C@@H](CCn2cc(-c3ccccc3)nn2)O[C@@H]1CO)c1cnccn1,/,/,1,/,3,93*
O=C(CN1C(=O)C2C3C=CC(C4CC34)C2C1=O)Oc1ccccc1 (configuration not stated),/,-1,3,34*,-2,1
COc1ccc(S(=O)(=O)Nc2ccc3c(c2)CC(=O)N([C@@H](C)CO)C[C@H](C)[C@H](CN(C)S(=O)(=O)c2cn(C)cn2)O3)cc1,6[16.7 µM],/,14,/,0,3
COc1cccc(S(=O)(=O)Nc2ccc3c(c2)[C@H]2C[C@H](CC(=O)NCc4ccccc4F)O[C@@H](CO)[C@H]2O3)c1,8[16.7 µM],/,-2,/,0,95*
CC(C)(C)NS(=O)(=O)c1ccc(NC(=S)NC(=O)C2CC2)cc1,196*,7,-9,-9,1,2
O=C(CCc1ccc(S(=O)(=O)NC2CCCCC2)cc1)N(Cc1ccccc1)Cc1ccccc1,99*,19,/,-15,-3,-2
COCC(=O)Nc1ccc2c(c1)OC[C@@H](C)N(Cc1cncnc1)C[C@H](C)[C@@H](OC)CN(C)C2=O,-3[16.7 µM],/,/,/,/,/
C[C@@H]1CN([C@@H](C)CO)C(=O)Cc2cc(NC(=O)NC3CCCCC3)ccc2O[C@H]1CN(C)C(=O)Nc1cccc2ccccc12,-2[16.7 µM],/,-4,/,4,4
Cc1ccc(NC(=O)CC2SC(=NCC3CCCO3)NC2=O)cc1Cl (configuration not stated),-5,7,/,-2,/,/
COc1ccc(CN(C)C[C@H]2Oc3ccc(NC(=O)Nc4ccc(F)cc4)cc3CC(=O)N([C@@H](C)CO)C[C@@H]2C)cc1,36[16.7 µM],/,-2,/,5,102*
C[C@@H]1CCCCO[C@@H](CN(C)Cc2ccc(C(F)(F)F)cc2)[C@@H](C)CN([C@H](C)CO)C(=O)c2cc(NS(=O)(=O)c3cn(C)cn3)ccc2O1,3[16.7 µM],/,-1,/,3,-1
COc1ccccc1CNC(=O)C[C@@H]1CC[C@@H]2[C@H](COc3ccc(NC(C)=O)cc3C(=O)N2C)O1,10[16.7 µM],/,/,/,1,101*
CC(=O)N1CCc2cc(S(=O)(=O)NCCCN3CCN(Cc4ccccc4)CC3)ccc21,302*,-8,/,-22,-3,-2
